This is a sample that favours compounds with a hit; in the whole collection about 2.8% have one here.
E-selectin induc = E-selectin induction in HUVECs, primary screen, imaging, HUVEC, immunofluorescence imaging, single point; activation, % at 7.58 µM; normalized: neutral wells 0, TNF-alpha wells 100; AID 686992, 2013; P16581; 260,000 compounds, 0.37% hits;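 active = mean E-selectin-positive cell signal at least 10% of the positive control, reached in at least 60% of replicates, without over 20% cell loss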
Target sequence (P16581 whole entry, looked up): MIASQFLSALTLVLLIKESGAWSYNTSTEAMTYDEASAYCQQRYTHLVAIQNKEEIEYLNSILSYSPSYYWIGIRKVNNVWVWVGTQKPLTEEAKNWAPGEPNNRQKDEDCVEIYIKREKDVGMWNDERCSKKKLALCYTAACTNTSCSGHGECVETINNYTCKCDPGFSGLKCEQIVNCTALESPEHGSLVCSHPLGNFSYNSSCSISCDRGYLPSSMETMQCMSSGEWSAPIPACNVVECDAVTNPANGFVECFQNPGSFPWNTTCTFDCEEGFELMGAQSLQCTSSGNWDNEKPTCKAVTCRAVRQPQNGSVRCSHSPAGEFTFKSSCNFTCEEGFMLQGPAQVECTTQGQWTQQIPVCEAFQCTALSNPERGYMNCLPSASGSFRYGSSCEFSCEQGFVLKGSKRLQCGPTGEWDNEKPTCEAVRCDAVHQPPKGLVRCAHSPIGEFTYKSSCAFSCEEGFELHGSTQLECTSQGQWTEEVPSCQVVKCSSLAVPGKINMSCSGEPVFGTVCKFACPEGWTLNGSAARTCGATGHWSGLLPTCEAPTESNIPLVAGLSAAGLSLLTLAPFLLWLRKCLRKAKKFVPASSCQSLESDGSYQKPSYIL
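Material: HUVEC primary endothelial cells; Amount: 3,000 cells per well; Dosing: single concentration; Medium: EGM-2 growth medium on 0.1% gelatin-coated wells; Read-out basis: percent E-selectin-positive cells; Signal: immunofluorescence imaging; Control set: TNF-alpha, DMSO.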
SIRT5 inh = SIRT5 desuccinylase inhibitors, primary screen, biochemical, fluorescence imaging, single point, set 5. NAD-dependent protein deacylase sirtuin-5, mitochondrial (Homo sapiens), Q9NXA8. Purified SirT5, succinyl-peptide AMC, trypsin-coupled fluorescence. inhibition, % at 15 µM. 330,000 compounds, 1.1% hits. AID 652115, 2013; in the data active = inhibition above about 15%
DENV2 CPE = inhibitors of DENV2 cytopathic effect, primary screen, cell-based, plate reader, single concentration; DENV2-infected cells, cytopathic effect rescue; CPE inhibition, % at 9.99 µM; 350,000 compounds, 1.7% hits; AID 651640, 2012; in the data active = CPE inhibition above about 20%, passing the limit was not always enough; tested in BHK-21 cells
Of the large screens only hits and unclear results are named; the others gave an inactive call; ! = not active in a repeat.

C[C@@H]1CN([C@@H](C)CO)C(=O)c2cc(NC(=O)Cn3cnnn3)ccc2O[C@@H]1CN(C)CC1CCCCC1	none (no result: DENV2 CPE)
CC(=O)N1[C@@H]2Cn3c(ccc(-c4ccccc4)c3=O)[C@H]1[C@@H](C(=O)N1CCN(C)CC1)[C@@H]2CO	none
COc1ccc2c3c([nH]c2c1)[C@@H](CO)N(Cc1nccs1)CC31CCN(C(=O)C2CCC2)CC1	none
CCC(=O)Nc1ccc2c(c1)C(=O)N(C)C[C@H](OC)[C@@H](C)CN(C(=O)CC)[C@@H](C)CO2	DENV2 CPE 63
O=C(COC(=O)Cc1c(Cl)cccc1Cl)Nc1ccc2[nH]c(=O)[nH]c2c1	none (no result: E-selectin induc)
Cc1ccc(C(=O)Nc2ccc(N3CCN(C)CC3)cc2)cc1C	DENV2 CPE 27 (no result: E-selectin induc)
COc1ccc(CN(C)C[C@@H]2Oc3ccc(NS(=O)(=O)c4ccc(OC)cc4)cc3C(=O)N([C@@H](C)CO)C[C@@H]2C)cc1	none
Cc1ccc(S(=O)(=O)N(C)C[C@H]2Oc3ccc(NC(=O)Cn4cnnn4)cc3C(=O)N([C@H](C)CO)C[C@H]2C)cc1	none
C[C@H](CO)N1C[C@H](C)[C@@H](CN(C)S(=O)(=O)c2ccc(F)cc2)Oc2ccc(NS(C)(=O)=O)cc2CC1=O	E-selectin induc 311
O=C(OCc1ccccc1)N1CCC2CC1c1ccc(N3CCNCC3)cc12 (centres undefined)	DENV2 CPE 75
CC(C)(C)c1ccc(OCC(=O)NN2Cc3ccccc3C2=N)cc1	none (no result: E-selectin induc)
C[C@H](O)C#Cc1ccc2c(c1)O[C@H](CN(C)C(=O)CN(C)C)[C@H](C)CN([C@H](C)CO)S2(=O)=O	DENV2 CPE 42.2
COc1ccc(S(=O)(=O)Nc2ccc3c(c2)OC[C@@H](C)N(C(=O)NC(C)C)C[C@@H](C)[C@H](OC)CN(C)C3=O)cc1	none
CC(C)(C)OC(=O)N1O[C@H]2C=C[C@@H]1C2	none (no result: SIRT5 inh)
Cc1ccccc1C[n+]1cccc2ccccc21	DENV2 CPE 31
Cc1ccc(S(=O)(=O)Nc2ccc3c(c2)C(=O)N([C@H](C)CO)C[C@@H](C)[C@@H](CN(C)C(=O)C2CCCCC2)OCCCC[C@H](C)O3)cc1	DENV2 CPE inconclusive
COc1ccccc1-c1ccc([C@@H]2[C@H](CO)N(C(C)=O)C23CN(C(C)=O)C3)cc1	DENV2 CPE 28
Cc1ccc(NC(=O)CN2CCOCC2)cc1Cl	E-selectin induc 45.8, SIRT5 inh 25.3
O=C(NCC1CCCO1)C1CCN(C2CCN(Cc3ccco3)CC2)CC1 (centres undefined)	none (no result: E-selectin induc, DENV2 CPE)
CO[C@H]1CN(C)C(=O)c2ccc(NC(C)=O)cc2OC[C@@H](C)N(Cc2ccccc2C(=O)O)C[C@@H]1C	none
C[C@@H]1CN([C@H](C)CO)C(=O)c2cc(NS(C)(=O)=O)ccc2O[C@H]1CN(C)C(=O)Nc1ccc2c(c1)OCO2	E-selectin induc 197.0
C[C@H](CO)N1C[C@H](C)[C@@H](CN(C)C(=O)Nc2ccccc2)Oc2ccc(NC(=O)Cc3cn(C)c4ccccc34)cc2CC1=O	none
Cc1ccc(S(=O)(=O)N(C)C[C@@H]2OCCCC[C@H](C)Oc3ccc(NC(=O)C4CCCCC4)cc3C(=O)N([C@H](C)CO)C[C@@H]2C)cc1	DENV2 CPE 24 (no result: SIRT5 inh)
C[C@@H]1CCCCO[C@H](CN(C)C(=O)Cc2ccccc2)[C@@H](C)CN([C@H](C)CO)C(=O)c2cc(NS(=O)(=O)c3ccc(Cl)cc3)ccc2O1	DENV2 CPE 54
Cc1ccc(SCc2c(C(=O)N/N=C/c3ccoc3)nnn2-c2nonc2N)cc1	none (no result: E-selectin induc)
CNC[C@H]1Oc2ncc(C#CC3(O)CCCC3)cc2C(=O)N([C@H](C)CO)C[C@H]1C	none
C[C@H](CO)N1C[C@H](C)[C@@H](CN(C)S(=O)(=O)c2ccc(F)cc2)Oc2cc(C3=CCCCC3)ccc2S1(=O)=O	SIRT5 inh 19
COc1ccc(OC)c(S(=O)(=O)N/N=C\c2c[nH]c3ccccc23)c1	DENV2 CPE 37
O=C(Cc1ccc(S(=O)(=O)N2CCOCC2)s1)Nc1ccccc1Br	none (no result: E-selectin induc)
COc1ccc(C)cc1S(=O)(=O)n1ccnc1C	SIRT5 inh 112 (no result: E-selectin induc)
CCS(=O)(=O)NCC[C@H]1CC[C@H](NS(=O)(=O)c2cccc(F)c2)[C@H](CO)O1	none (no result: DENV2 CPE)
CCN(Cc1ccccc1)S(=O)(=O)c1ccc(C(=O)N(CCCN(C)C)c2nc3cc(C)cc(C)c3s2)cc1	DENV2 CPE 78 (no result: E-selectin induc)
CCC(=O)N1CC2(C1)[C@@H](c1ccccc1)[C@@H](CO)N2S(=O)(=O)Cc1ccccc1	none
O=C(C1CC1)N1[C@H](CO)[C@@H](c2ccccc2)C12CN(CCC(F)(F)F)C2	none
COc1ccccc1NC(=O)CSc1nnc(-c2ccncc2)o1	none (no result: SIRT5 inh, DENV2 CPE)
COc1ccc(S(=O)(=O)Nc2ccc3c(c2)C(=O)N([C@@H](C)CO)C[C@@H](C)[C@@H](CN(C)Cc2ccc(C(F)(F)F)cc2)O3)cc1	none (no result: SIRT5 inh)
COc1ccc(NC(=O)Nc2ccc3c(c2)C(=O)N([C@H](C)CO)C[C@H](C)[C@@H](CN(C)Cc2ccc(C(F)(F)F)cc2)O3)cc1	SIRT5 inh 19, DENV2 CPE 20
CO[C@@H]1CN(C)C(=O)c2cc(NS(=O)(=O)c3cccc(C)c3)ccc2OC[C@@H](C)N(C(=O)Cc2cccnc2)C[C@H]1C	none (no result: SIRT5 inh)
CN(C(=O)CSc1nnc(-c2cccs2)n1C1CC1)C1CCS(=O)(=O)C1 (centres undefined)	DENV2 CPE 37 (no result: E-selectin induc)
C[C@@H]1CCCCO[C@H](CN(C)S(=O)(=O)c2cn(C)cn2)[C@@H](C)CN([C@@H](C)CO)C(=O)c2cc(NC(=O)C3CCCCC3)ccc2O1	none
COc1ccc(S(=O)(=O)Nc2ccc3c(c2)CC(=O)N([C@H](C)CO)C[C@H](C)[C@@H](CN(C)C(=O)Nc2ccccc2)O3)cc1	none
O=C(C1CC1)N1C[C@@H]2[C@H](c3ccccc31)[C@H](CO)N2S(=O)(=O)c1ccccc1	none (no result: SIRT5 inh, DENV2 CPE)
C[C@H](CO)N1C[C@H](C)[C@H](CN(C)C(=O)Nc2ccc(F)cc2)Oc2ncc(C#Cc3cccc(F)c3)cc2C1=O	none (no result: SIRT5 inh, DENV2 CPE)
C[C@@H]1CN([C@@H](C)CO)C(=O)c2cc(-c3cccc(F)c3)cnc2O[C@@H]1CN(C)C(=O)c1ccccn1	none
COc1ccc(S(=O)(=O)N2CCOC2CNC(=O)C(=O)NCc2ccccn2)cc1 (centres undefined)	none

High-throughput results as filed in PubChem.
